The species named for the first assay is Homo sapiens. In words: Selectivity ratio of IC50 for 20S immunoproteasome beta 1 in human Raji cell lysates to IC50 for 20S constitutive proteasome beta 2 trypsin-like activity in human Raji cells. The assay is classed as cell-based.
Regarding `Cc1ncc(C(=O)N[C@@H](CC2CCCCC2)C(=O)N[C@@H](CC(C)C)C(=O)N[C@H](/C=C/S(C)(=O)=O)Cc2ccc(CN)cc2)s1`, the Ratio IC50 is greater than 1500.

The species named for the next assay is Homo sapiens. In words: Selectivity ratio of IC50 for 20S immunoproteasome beta 5 in human Raji cell lysates to IC50 for 20S constitutive proteasome beta 2 trypsin-like activity in human Raji cells. The assay is classed as cell-based.
Consider `Cc1ncc(C(=O)N[C@@H](CC2CCCCC2)C(=O)N[C@@H](CC(C)C)C(=O)N[C@H](/C=C/S(C)(=O)=O)Cc2ccc(CN)cc2)s1`, for which the Ratio IC50 was greater than 1500.

A further assay concerns the target T1, Proteasome Macropain subunit MB1 (Homo sapiens, UniProt P28074).
T1 sequence (P28074 whole entry): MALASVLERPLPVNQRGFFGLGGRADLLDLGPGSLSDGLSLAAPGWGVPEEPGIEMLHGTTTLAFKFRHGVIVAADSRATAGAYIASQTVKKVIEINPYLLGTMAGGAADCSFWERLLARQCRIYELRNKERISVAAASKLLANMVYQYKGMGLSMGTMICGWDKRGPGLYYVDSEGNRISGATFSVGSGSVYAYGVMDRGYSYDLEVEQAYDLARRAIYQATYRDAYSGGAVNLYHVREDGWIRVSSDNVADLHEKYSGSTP
The assay can be described thus: Inhibition of 20S constitutive proteasome beta 5 chymotrypsin-like activity in human Raji cell lysates after 1 hr by competitive ABPP assay. The assay is classed as subcellular, Lysate.
What is called IC50 is the concentration that inhibits the measured activity by half. Higher therefore signals weaker potency in that assay. Take `Cc1ncc(C(=O)N[C@@H](CC2CCCCC2)C(=O)N[C@@H](CC(C)C)C(=O)N[C@H](/C=C/S(C)(=O)=O)Cc2ccc(CN)cc2)s1`: the IC50 is greater than 100 µM.

In a further assay the target is T2, Proteasome subunit beta type-6 (Homo sapiens, UniProt P28072).
T2 sequence (P28072 whole entry): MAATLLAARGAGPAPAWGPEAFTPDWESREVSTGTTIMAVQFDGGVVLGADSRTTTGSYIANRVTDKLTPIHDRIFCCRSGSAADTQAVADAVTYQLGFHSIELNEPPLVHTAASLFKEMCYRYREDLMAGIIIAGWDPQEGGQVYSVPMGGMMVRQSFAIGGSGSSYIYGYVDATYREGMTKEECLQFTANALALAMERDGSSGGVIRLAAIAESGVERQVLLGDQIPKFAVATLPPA
The assay can be described thus: Inhibition of 20S constitutive proteasome beta 1 caspase-like activity in human Raji cell lysates after 1 hr by competitive ABPP assay. The assay is classed as subcellular, Lysate. The gist of the method: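 Raji cells were sonicated in 3 volumes of Tris pH 7.5 lysis buffer containing DTT, MgCl₂, sucrose, 2 mM ATP and 0.05% digitonin. Lysate (5 μg protein, in buffer with 2 mM ATP and glycerol) was preincubated with inhibitor for 1 h at 37 °C, then with a cocktail of three fluorescent ABPs for 1 h. In-gel fluorescence densitometry was normalized to mock. IC50 came from the mean of three experiments.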
The molecule `Cc1ncc(C(=O)N[C@@H](CC2CCCCC2)C(=O)N[C@@H](CC(C)C)C(=O)N[C@H](/C=C/S(C)(=O)=O)Cc2ccc(CN)cc2)s1` returned an IC50 greater than 100 µM.

The target of the next assay is T3, Proteasome subunit beta type-9 (Homo sapiens, UniProt P28065).
T3 sequence (P28065 whole entry): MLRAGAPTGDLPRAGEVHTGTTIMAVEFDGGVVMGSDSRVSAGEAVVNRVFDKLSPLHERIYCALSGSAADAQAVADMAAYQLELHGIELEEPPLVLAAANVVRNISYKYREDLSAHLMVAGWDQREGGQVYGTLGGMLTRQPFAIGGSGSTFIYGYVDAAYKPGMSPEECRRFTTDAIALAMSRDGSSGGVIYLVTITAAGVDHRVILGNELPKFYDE
In words: Inhibition of 20S immunoproteasome beta 1 in human RPMI8226 cell lysates after 1 hr by coomassie brilliant blue staining-based fluorescence assay. The assay is classed as subcellular, Lysate. The essentials:
(§1)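 Living RPMI-8226 cells were grown in RPMI-1640 with 10% FCS. Cells at (5–8)×10⁵ cells/mL were exposed to inhibitor for 1 h at 37 °C, washed in PBS and lysed on ice for 1 h in digitonin/ATP buffer. Residual activity was read by cocktail-ABP labeling, SDS-PAGE and fluorescence densitometry relative to mock, with Coomassie staining correcting for loading. IC50 came from three independent experiments.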
For `Cc1ncc(C(=O)N[C@@H](CC2CCCCC2)C(=O)N[C@@H](CC(C)C)C(=O)N[C@H](/C=C/S(C)(=O)=O)Cc2ccc(CN)cc2)s1`, the IC50 is greater than 10 µM.

The next assay addresses T4, Proteasome subunit beta type-10 (Homo sapiens, UniProt P40306).
T4 sequence (P40306 whole entry): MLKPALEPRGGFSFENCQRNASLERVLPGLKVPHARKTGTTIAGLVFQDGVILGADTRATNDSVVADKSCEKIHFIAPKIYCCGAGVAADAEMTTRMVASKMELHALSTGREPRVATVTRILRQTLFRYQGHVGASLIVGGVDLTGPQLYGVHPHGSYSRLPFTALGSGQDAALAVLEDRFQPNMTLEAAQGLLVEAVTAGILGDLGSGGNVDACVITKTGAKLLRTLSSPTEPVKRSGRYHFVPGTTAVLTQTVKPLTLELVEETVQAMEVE
In words: Inhibition of 20S immunoproteasome beta 2 in human RPMI8226 cell lysates after 1 hr by coomassie brilliant blue staining-based fluorescence assay. The assay is classed as subcellular, Lysate.
In turn, `Cc1ncc(C(=O)N[C@@H](CC2CCCCC2)C(=O)N[C@@H](CC(C)C)C(=O)N[C@H](/C=C/S(C)(=O)=O)Cc2ccc(CN)cc2)s1` came in with an IC50 greater than 10 µM.

Another assay is filed under the species Homo sapiens. In words: Selectivity ratio of IC50 for 20S constitutive proteasome beta 1 caspase-like activity in human Raji cell lysates to IC50 for 20S constitutive proteasome beta 2 trypsin-like activity in human Raji cells. The assay is classed as cell-based.
Turning to `Cc1ncc(C(=O)N[C@@H](CC2CCCCC2)C(=O)N[C@@H](CC(C)C)C(=O)N[C@H](/C=C/S(C)(=O)=O)Cc2ccc(CN)cc2)s1`, the Ratio IC50 was greater than 1500.

For another assay, the target named is T1, Proteasome Macropain subunit MB1. In words: Inhibition of 20S constitutive proteasome beta 5 chymotrypsin-like activity in human RPMI8226 cell lysates after 1 hr by coomassie brilliant blue staining-based fluorescence assay. The assay is classed as subcellular, Lysate. The essentials:
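Cells at (5–8)×10⁵ cells/mL were exposed to inhibitor for 1 h at 37 °C, washed in PBS and lysed on ice for 1 h in digitonin/ATP buffer. Residual activity was read by cocktail-ABP labeling, SDS-PAGE and fluorescence densitometry relative to mock, with Coomassie staining correcting for loading. IC50 came from three independent experiments.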
As to `Cc1ncc(C(=O)N[C@@H](CC2CCCCC2)C(=O)N[C@@H](CC(C)C)C(=O)N[C@H](/C=C/S(C)(=O)=O)Cc2ccc(CN)cc2)s1`, the IC50 was greater than 10 µM.

Another assay is filed under the species Homo sapiens. In words: Selectivity ratio of IC50 for 20S constitutive proteasome beta 5 chymotrypsin-like activity in human Raji cell lysates to IC50 for 20S constitutive proteasome beta 2 trypsin-like activity in human Raji cells. The assay is classed as cell-based.
For `Cc1ncc(C(=O)N[C@@H](CC2CCCCC2)C(=O)N[C@@H](CC(C)C)C(=O)N[C@H](/C=C/S(C)(=O)=O)Cc2ccc(CN)cc2)s1`, the Ratio IC50 was greater than 1500.

Another assay concerns the target T5, Proteasome subunit beta type-8 (Homo sapiens, UniProt P28062).
T5 sequence (P28062 whole entry): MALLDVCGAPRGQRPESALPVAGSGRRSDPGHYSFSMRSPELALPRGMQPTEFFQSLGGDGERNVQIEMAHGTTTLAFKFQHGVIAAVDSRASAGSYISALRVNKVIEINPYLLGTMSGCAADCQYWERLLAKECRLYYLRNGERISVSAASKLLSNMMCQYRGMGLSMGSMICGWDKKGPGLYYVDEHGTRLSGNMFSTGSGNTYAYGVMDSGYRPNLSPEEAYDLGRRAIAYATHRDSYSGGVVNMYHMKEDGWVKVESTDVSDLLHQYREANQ
The assay can be described thus: Inhibition of 20S immunoproteasome beta 5 in human RPMI8226 cell lysates after 1 hr by coomassie brilliant blue staining-based fluorescence assay. The assay is classed as subcellular, Lysate. The gist of the method: as §1
Regarding `Cc1ncc(C(=O)N[C@@H](CC2CCCCC2)C(=O)N[C@@H](CC(C)C)C(=O)N[C@H](/C=C/S(C)(=O)=O)Cc2ccc(CN)cc2)s1`, the IC50 was greater than 10 µM.

For the next assay, the species on record is Homo sapiens. The assay can be described thus: Selectivity ratio of IC50 for 20S immunoproteasome beta 2 (unknown origin) to IC50 for 20S constitutive proteasome beta 2 trypsin-like activity (unknown origin).
With `Cc1ncc(C(=O)N[C@@H](CC2CCCCC2)C(=O)N[C@@H](CC(C)C)C(=O)N[C@H](/C=C/S(C)(=O)=O)Cc2ccc(CN)cc2)s1`, the Ratio IC50 was 30.

For a further assay, the target named is T4, Proteasome subunit beta type-10. In words: Inhibition of 20S immunoproteasome beta 2 (unknown origin) by cell based ABPP assay. The essentials:
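Living RPMI-8226 cells, (5–8) ×10^5 cells/mL, exposed to inhibitor 1 h at 37 °C, washed, lysed in digitonin buffer 1 h on ice; residual activity labelled with cocktail ABPs, SDS-PAGE in-gel fluorescence, bands divided by mock, Coomassie staining to correct loading. IC50 from mean of three independent experiments.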
Regarding `Cc1ncc(C(=O)N[C@@H](CC2CCCCC2)C(=O)N[C@@H](CC(C)C)C(=O)N[C@H](/C=C/S(C)(=O)=O)Cc2ccc(CN)cc2)s1`, inhibition was half-maximal at 0.54 µM (IC50).

A further assay addresses T6, Proteasome subunit beta type-7 (Homo sapiens, UniProt Q99436).
T6 sequence (Q99436 whole entry): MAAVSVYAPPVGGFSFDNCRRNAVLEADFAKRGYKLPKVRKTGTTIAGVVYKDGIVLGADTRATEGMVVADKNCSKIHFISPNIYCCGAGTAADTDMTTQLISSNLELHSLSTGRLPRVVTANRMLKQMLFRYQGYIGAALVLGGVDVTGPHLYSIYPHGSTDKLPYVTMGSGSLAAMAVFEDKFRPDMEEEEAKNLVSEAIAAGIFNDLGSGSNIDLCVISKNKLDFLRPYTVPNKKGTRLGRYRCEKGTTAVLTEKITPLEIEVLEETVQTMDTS
In words: Inhibition of 20S constitutive proteasome beta 2 trypsin-like activity in human RPMI8226 cell lysates after 1 hr by coomassie brilliant blue staining-based fluorescence assay. The assay is classed as subcellular, Lysate.
`Cc1ncc(C(=O)N[C@@H](CC2CCCCC2)C(=O)N[C@@H](CC(C)C)C(=O)N[C@H](/C=C/S(C)(=O)=O)Cc2ccc(CN)cc2)s1`: the IC50 was greater than 10 µM.

Another assay concerns the target T3, Proteasome subunit beta type-9. The assay can be described thus: Inhibition of 20S immunoproteasome beta 1 in human Raji cell lysates after 1 hr by competitive ABPP assay. The assay is classed as subcellular, Lysate. The essentials:
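Raji cells were sonicated in 3 volumes of Tris pH 7.5 lysis buffer containing DTT, MgCl₂, sucrose, 2 mM ATP and 0.05% digitonin. Lysate (5 μg protein, in buffer with 2 mM ATP and glycerol) was preincubated with inhibitor for 1 h at 37 °C, then with a cocktail of three fluorescent ABPs for 1 h. […] In-gel fluorescence densitometry was normalized to mock. IC50 came from the mean of three experiments.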
Regarding `Cc1ncc(C(=O)N[C@@H](CC2CCCCC2)C(=O)N[C@@H](CC(C)C)C(=O)N[C@H](/C=C/S(C)(=O)=O)Cc2ccc(CN)cc2)s1`, the IC50 is greater than 100 µM.

In the next assay the target is T4, Proteasome subunit beta type-10. The assay can be described thus: Inhibition of 20S immunoproteasome beta 2 in human Raji cell lysates after 1 hr by competitive ABPP assay. The assay is classed as subcellular, Lysate.
`Cc1ncc(C(=O)N[C@@H](CC2CCCCC2)C(=O)N[C@@H](CC(C)C)C(=O)N[C@H](/C=C/S(C)(=O)=O)Cc2ccc(CN)cc2)s1` gave an IC50 of 0.42 µM.

Another assay is filed under the species Homo sapiens. In words: Selectivity ratio of IC50 for 20S immunoproteasome beta 2 in human Raji cell lysates to IC50 for 20S constitutive proteasome beta 2 trypsin-like activity in human Raji cells. The assay is classed as cell-based.
For `Cc1ncc(C(=O)N[C@@H](CC2CCCCC2)C(=O)N[C@@H](CC(C)C)C(=O)N[C@H](/C=C/S(C)(=O)=O)Cc2ccc(CN)cc2)s1`, the Ratio IC50 turned out to be 6.

The target of a further assay is T5, Proteasome subunit beta type-8. The assay can be described thus: Inhibition of 20S immunoproteasome beta 5 in human Raji cell lysates after 1 hr by competitive ABPP assay. The assay is classed as subcellular, Lysate.
As to `Cc1ncc(C(=O)N[C@@H](CC2CCCCC2)C(=O)N[C@@H](CC(C)C)C(=O)N[C@H](/C=C/S(C)(=O)=O)Cc2ccc(CN)cc2)s1`, the IC50 is greater than 100 µM.

These data come from ChEMBL document CHEMBL4368918, “Structure-Based Design of Inhibitors Selective for Human Proteasome β2c or β2i Subunits” (J Med Chem, 2019).
